From ChEMBL document CHEMBL1240328, “Selective compounds define Hsp90 as a major inhibitor of apoptosis in small-cell lung cancer” (Nat Chem Biol, 2007)
The source made the active and inactive calls. No cut-off for these calls is given here.

Columns and labels:
SK-BR-3 [1] = test: Inhibition of HSP70-mediated antiapoptotic activity in human SKBR3 cells assessed as induction of cell growth arrest after 72 hrs by propidium iodide staining-based flow cytometry
[2] = target: Heat shock protein HSP 90-beta (Homo sapiens) (UniProt P08238); test: Inhibition of HSP90-mediated antiapoptotic activity in human NCI-H526 cells assessed as induction of caspase-9 cleavage at 10 uM after 24 hrs by Western blot analysis; type: cell-based
Method in brief: (§1)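 NCI-H526 cells at 60–70% confluence were exposed to drug or DMSO for 24 h. Lysed in 50 mM Tris pH 7.4, 150 mM NaCl, 1% NP-40, with protein measured by BCA. 20–100 µg run on SDS-PAGE and blotted to nitrocellulose. Probed with cleaved-protein antibodies and peroxidase secondary at 1:5,000, with β-actin as loading control.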

[3] = target: Heat shock protein HSP 90-beta (Homo sapiens) (UniProt P08238); test: Inhibition of HSP90-mediated antiapoptotic activity in human NCI-H187 cells assessed as subG1 accumulation at 25 uM after 72 hrs by propidium iodide staining-based flow cytometry; type: cell-based
Method in brief: (§2)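 SCLC cells treated for 72 h with graded doses. Mitochondrial membrane potential read by flow cytometry after JC-1 staining, with green-only emission indicating depolarization. Sub-G1 DNA content read after propidium iodide staining. CCCP used as positive control. n = 3 repeat experiments.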

[4] = target: Heat shock protein HSP 90-beta (Homo sapiens) (UniProt P08238); test: Inhibition of HSP90-mediated antiapoptotic activity in human MCF7 cells assessed as induction of PARP cleavage at 400 uM after 24 hrs by Western blot analysis; type: cell-based
[5] = target: Heat shock protein HSP 90-beta (Homo sapiens) (UniProt P08238); test: Effect on HSP90-mediated Bcl-2 expression in human NCI-H526 cells at 25 uM after 24 hrs by Western blot analysis; type: cell-based
Method in brief: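 NCI-H526 cells were exposed for 24 h to drug or DMSO vehicle. Lysates were made in 50 mM Tris pH 7.4, 150 mM NaCl, 1% NP-40 and quantified by BCA. Western blot used 20–100 µg protein per lane, with β-actin as loading control.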

[6] = target: Heat shock protein HSP 90-beta (Homo sapiens) (UniProt P08238); test: Inhibition of HSP90-mediated antiapoptotic activity in human MCF7 cells assessed as induction of cell growth arrest at 100 uM after 24 hrs by propidium iodide staining-based flow cytometry
[7] = target: Heat shock protein HSP 90-beta (Homo sapiens) (UniProt P08238); test: Inhibition of HSP90-mediated antiapoptotic activity in human NCI-H187 cells assessed as mitochondrial membrane depolarization at 5 uM after 72 hrs by JC-1 staining-based flow cytometry; type: cell-based; method in brief: as §2
[8] = target: Heat shock protein HSP 90-beta (Homo sapiens) (UniProt P08238); test: Inhibition of HSP90-mediated antiapoptotic activity in human NCI-H187 cells assessed as subG1 accumulation at 15 uM after 72 hrs by propidium iodide staining-based flow cytometry; type: cell-based; method in brief: as §2
[9] = target: Heat shock protein HSP 90-beta (Homo sapiens) (UniProt P08238); test: Inhibition of HSP90-mediated antiapoptotic activity in human NCI-H526 cells assessed as increase in caspase-3 activity at 10 uM after 24 hrs by Western blot analysis; type: cell-based
SK-BR-3 [10] = test: Inhibition of HSP70-mediated antiapoptotic activity in human SKBR3 cells assessed as increase in caspase-3 activity after 24 hrs by Western blot analysis; type: cell-based
[11] = target: Heat shock protein HSP 90-beta (Homo sapiens) (UniProt P08238); test: Inhibition of HSP90-mediated antiapoptotic activity in human SKBR3 cells assessed as induction of cell growth arrest at 20 uM after 24 hrs by propidium iodide staining-based flow cytometry; conditions: SK-BR-3
[12] = target: Heat shock protein HSP 90-beta (Homo sapiens) (UniProt P08238); test: Inhibition of HSP90-mediated antiapoptotic activity in human SKBR3 cells assessed as induction of caspase-3 cleavage at 50 uM after 24 hrs by Western blot analysis; type: cell-based; conditions: SK-BR-3
Method in brief: (§3)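 SKBr3 cells at 60–70% confluence were exposed to drug or DMSO vehicle. Lysis was in 50 mM Tris pH 7.4, 150 mM NaCl, 1% NP-40, with protein measured by BCA. Lysates of 20–100 µg were run on SDS-PAGE, blotted to nitrocellulose, probed with primary antibodies and detected with a peroxidase-conjugated secondary (1:5,000). Loading was checked with β-actin or PI(3)K p85.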

[13] = target: Heat shock protein HSP 90-beta (Homo sapiens) (UniProt P08238); test: Inhibition of HSP90-mediated antiapoptotic activity in human MCF7 cells assessed as induction of cell growth arrest at 50 uM after 24 hrs by propidium iodide staining-based flow cytometry
[14] = target: Heat shock protein HSP 90-beta (Homo sapiens) (UniProt P08238); test: Inhibition of HSP90-mediated antiapoptotic activity in human NCI-H526 cells assessed as induction of caspase-2 cleavage at 10 uM after 24 hrs by Western blot analysis; type: cell-based; method in brief: as §1
[15] = target: Heat shock protein HSP 90-beta (Homo sapiens) (UniProt P08238); test: Inhibition of HSP90-mediated antiapoptotic activity in human NCI-H526 cells assessed as increase in caspase-3 activity at 10 uM after 72 hrs by fluorescence assay in presence of caspase-9 inhibitor Z-LEHD-FMK; type: cell-based
Method in brief: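 NCI-H526 cells pretreated with Z-LEHD-FMK (100 µM), then exposed to 10 µM for 72 h. Caspase-3 activation read by Z-DEVD-R110 fluorescence. Caspase-3 and PARP cleavage read by western blot. n = 3.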

[16] = target: Heat shock protein HSP 90-beta (Homo sapiens) (UniProt P08238); test: Inhibition of HSP90-mediated antiapoptotic activity in human SKBR3 cells assessed as induction of PARP cleavage at 20 uM after 24 hrs by Western blot analysis; type: cell-based; conditions: SK-BR-3; method in brief: as §3
[17] = target: Heat shock protein HSP 90-beta (Homo sapiens) (UniProt P08238); test: Inhibition of HSP90-mediated antiapoptotic activity in human NCI-H526 cells assessed as increased association between caspase-9 and Apaf-1 at 20 uM after 1 hr by Western blot analysis
[18] = target: Heat shock protein HSP 90-beta (Homo sapiens) (UniProt P08238); test: Inhibition of HSP90-mediated antiapoptotic activity in human MCF7 cells assessed as induction of caspase-3 cleavage at 400 uM after 24 hrs by Western blot analysis; type: cell-based
[19] = target: Heat shock protein HSP 90-beta (Homo sapiens) (UniProt P08238); test: Inhibition of HSP90-mediated antiapoptotic activity in human NCI-H526 cells assessed as subG1 accumulation at 2.5 uM after 72 hrs by propidium iodide staining-based flow cytometry; type: cell-based; method in brief: as §2
[20] = target: Heat shock protein HSP 90-beta (Homo sapiens) (UniProt P08238); test: Inhibition of HSP90-mediated antiapoptotic activity in human NCI-H526 cells assessed as induction of Akt degradation at 50 uM after 24 hrs by Western blot analysis; type: cell-based
SK-BR-3 [21] = test: Inhibition of HSP70-mediated antiapoptotic activity in human SKBR3 cells assessed as induction of PARP cleavage after 24 hrs by Western blot analysis; type: cell-based
Method in brief: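 SKBr3 cells were treated for 24 h. Lysates were probed by western blot for caspase-3 and PARP cleavage. Apaf-1 complexes were pulled down with Apaf-1 antibody (with control IgG) and immunoblotted.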

[22] = target: Heat shock protein HSP 90-beta (Homo sapiens) (UniProt P08238); test: Inhibition of HSP90-mediated antiapoptotic activity in human SKBR3 cells assessed as induction of caspase-9 cleavage at 20 uM after 24 hrs by Western blot analysis; type: cell-based; conditions: SK-BR-3; method in brief: as §3
[23] = target: Heat shock protein HSP 90-beta (Homo sapiens) (UniProt P08238); test: Inhibition of HSP90-mediated antiapoptotic activity in human NCI-H526 cells assessed as release of Apaf-1 from chaperon complex at 20 uM after 1 hr by Western blot analysis; type: cell-based
Method in brief: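 NCI-H526 cells treated with 20 µM for the indicated times. Complexes immunoprecipitated with Apaf-1 or caspase-9 antibodies, with control IgG alongside. Co-precipitated proteins identified by western blot.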

[24] = target: Heat shock protein HSP 90-beta (Homo sapiens) (UniProt P08238); test: Inhibition of HSP90-mediated antiapoptotic activity in human NCI-N417 cells assessed as mitochondrial membrane depolarization at 5 uM after 96 hrs by JC-1 staining-based flow cytometry; type: cell-based; conditions: NCI-H417
Method in brief: (§4)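 Mitochondrial membrane potential was measured by JC-1 staining and flow cytometry. Depolarization was scored as a shift to cells emitting only green fluorescence. The mitochondrial uncoupler CCCP served as positive control.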

[25] = target: Heat shock protein HSP 90-beta (Homo sapiens) (UniProt P08238); test: Inhibition of HSP90-mediated antiapoptotic activity in human NCI-H69 cells assessed as mitochondrial membrane depolarization at 5 uM after 72 hrs by JC-1 staining-based flow cytometry; type: cell-based; method in brief: as §4

Heat shock protein HSP 90-beta (Homo sapiens), sequence (P08238 whole entry): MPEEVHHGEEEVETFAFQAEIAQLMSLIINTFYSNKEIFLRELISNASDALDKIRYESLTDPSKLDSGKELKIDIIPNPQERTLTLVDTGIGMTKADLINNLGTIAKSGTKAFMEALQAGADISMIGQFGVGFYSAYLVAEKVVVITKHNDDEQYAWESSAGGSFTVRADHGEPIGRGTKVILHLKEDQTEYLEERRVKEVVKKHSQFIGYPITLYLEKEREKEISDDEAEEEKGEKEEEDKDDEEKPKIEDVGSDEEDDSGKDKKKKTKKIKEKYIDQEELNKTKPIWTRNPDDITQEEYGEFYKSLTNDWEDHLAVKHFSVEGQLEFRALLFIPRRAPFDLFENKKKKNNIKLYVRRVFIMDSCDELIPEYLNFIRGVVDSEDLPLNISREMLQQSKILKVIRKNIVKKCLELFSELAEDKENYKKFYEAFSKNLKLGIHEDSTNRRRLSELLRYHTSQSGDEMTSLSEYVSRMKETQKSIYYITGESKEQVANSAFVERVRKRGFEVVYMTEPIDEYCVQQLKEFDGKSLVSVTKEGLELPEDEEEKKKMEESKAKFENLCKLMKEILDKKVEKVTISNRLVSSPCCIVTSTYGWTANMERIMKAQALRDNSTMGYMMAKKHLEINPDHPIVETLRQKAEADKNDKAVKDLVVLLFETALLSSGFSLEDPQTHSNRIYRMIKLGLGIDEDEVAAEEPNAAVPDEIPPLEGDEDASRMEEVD

## O=CN1CC/C(=C/c2ccc3c(c2)OCO3)C1=O
SK-BR-3 [1]
  inhibition: Active
[2]
  Activity: inactive
[3]
  Activity: inactive
[4]
  Activity: inactive
[5]
  Activity: inactive
[6]
  Activity: Active
[7]
  Activity: inactive
[8]
  Activity: inactive
[9]
  Activity: inactive
SK-BR-3 [10]
  inhibition: Active
[11]
  Activity: inactive
[12]
  Activity: inactive
[13]
  Activity: inactive
[14]
  Activity: inactive
[15]
  Activity: inactive
[16]
  Activity: inactive
[17]
  Activity: inactive
[18]
  Activity: inactive
[19]
  Activity: inactive
[20]
  Activity: inactive
SK-BR-3 [21]
  inhibition: Active
[22]
  Activity: inactive
[23]
  Activity: inactive
[24]
  Activity: inactive
[25]
  Activity: inactive
